Measured values reported in the RNAGym collection of RNA variant scans (doi:10.1126/science.aae0568).
Fewer inactive variants are shown than the library holds.

B1: tRNA (parent)
chain: GUUCCGUUGGCGUAAUGGUAACGCGUCUCCCUCCUAAGGAGAAGACUGCGGGUUCGAGUCCCGUACGGAACG

Variants of: B1
Experiment: yeast fitness relative to wild type (ratio to wild type); higher = fitter; tRNA-Arg(CCU), competitive growth, 37 C, YPD
Summary of the method: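 A pool of Saccharomyces cerevisiae strains, each with a tRNA-Arg(CCU) gene variant at the native genomic locus, was competed in YPD at 37°C for 24 hours across six parallel replicates. The variants had been chemically synthesised at a 3% per-site mutation rate over 69 sites, and gene amplicons before and after competition were read by 100-nucleotide paired-end sequencing. Darwinian fitness relative to wild type rested on changes in genotype frequencies. Genotypes required ≥ 100 starting reads, and estimates < 0.5 were set to 0.5.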

Point of comparison: U19A C66A, yeast fitness 0.607. Against it:
- A20C A21G A45C — higher, 0.687
- U19A U59G — higher, 0.793
- C5G U13G — higher, 0.703
- U2G A37C G41A C49U — lower, ≤ 0.5
- C5U U32C A57C — lower, 0.583
- C5G C30U C31G — higher, 0.79
- A40C G56C — higher, 0.609
- G12A A20U G23C U32C A69G — lower, ≤ 0.5
- U2C U13C C22G U26A C31U A42C G50C U64A C66U G68C — lower, ≤ 0.5
- U2C C29U A37G C66U — lower, 0.578
- C4U A14G C34A — lower, ≤ 0.5
- A14G G67U — higher, 0.776
- U8C A70C — higher, 0.922
- C5U U16A C33U C49A — lower, ≤ 0.5
- C4G U13A C33G A36G — lower, ≤ 0.5
- G9A C62U — higher, 0.916
- U2G C11U C30U C55A A65C — lower, ≤ 0.5
- C46A A57G G68A — lower, 0.605
- G10A U35G A43G C46U — lower, 0.587
- U2C G63A — higher, 0.799
- G9C C24A C62G — lower, ≤ 0.5
- U7G G44A C61U — higher, 0.689
- U35A A40U C46G U53A — lower, ≤ 0.5
- A15C A42G C49A — lower, 0.605
- U35A C60A A65U A70G — lower, ≤ 0.5
- G38C A42G A70C — lower, ≤ 0.5
- G18A C55U — lower, 0.554
- A42C G68A — higher, 0.898
- C5U A14C A21C — lower, 0.552
- C5G G10A A42G C55U A70C — lower, ≤ 0.5
- A36G A40C A42G C61U — lower, 0.566
- U7G U13C G52A A57C A65C — lower, ≤ 0.5
- C24G C29U G51C — lower, 0.576
- U7A C27U U28C — lower, ≤ 0.5
- U3G C4A G12A C29A C30G — lower, 0.556
- C34G G52C — lower, ≤ 0.5
- A43G U54C — higher, 0.905
- G9C C11G G12C U28C C61U — higher, 0.747
- U2C G25C A36U G38A — lower, ≤ 0.5
- A14U A37U A65G — lower, ≤ 0.5
- C5U C11A C34G — lower, ≤ 0.5
- C31U C60U — higher, 0.841
- A42U A43G — higher, 0.88
- G48A A65G — higher, 0.981
- C33A U35C C46U C49U G52C C61U C66U A69U — lower, 0.528
- C22U G51C C61G A70C — lower, 0.514
- G17A U19C — higher, 0.95
- G10A C11U C22U A57U — lower, ≤ 0.5
- C11U C33G — higher, 0.734
- C22G C31G U54A C61G A69C — lower, ≤ 0.5
- G10A A20U A42G C60U U64A C66A G68A A69G — lower, ≤ 0.5
- U26G A45G C46U U53G — lower, 0.599
- C27U C31U C60G — lower, 0.581
- U8C A45G — higher, 0.906
- G10A G38C G67U — lower, ≤ 0.5
- C11A A43U U64C — lower, ≤ 0.5
- A14U C30U G58C C60A — lower, ≤ 0.5
- C22A A45C C66G — higher, 0.691
- C5G A65G A69U — higher, 0.71
- C4U C27G C31G — lower, ≤ 0.5
- G25C C55U A69U — higher, 0.609
- U2G C49U C62U — lower, 0.565
- C31A A36C — lower, 0.558
- C11A A21G A40G — lower, 0.571
- C5G U64A — higher, 0.784
- A15U C24G A42C C62U — lower, ≤ 0.5
- G9A C11U A36C C49G U53G — lower, ≤ 0.5
- U3C C24U C29G C49U — higher, 0.618
- U16C G51A A65U — lower, 0.572
- A57U C62U C66U — higher, 0.613
- G48A G52C U54C — lower, 0.542
- A21G G39A — higher, 0.809
- U2C A57G C66G — lower, ≤ 0.5
- G10A U13A C29U C49G — lower, ≤ 0.5
- A40G C61U G68A — lower, ≤ 0.5
- G39A A40C C60U G68U — lower, ≤ 0.5
- G6C C24G C27G C29A C34U U53A A70G — lower, ≤ 0.5
- C29G C49G G68C — lower, ≤ 0.5
- C5A A15U A69C — lower, ≤ 0.5
- C4A A20U G44C C60A — lower, ≤ 0.5
- C11A U47C G51C — lower, ≤ 0.5
- C5A C29A C30G C55U C61G A65C — lower, 0.554
- G38C C46G C49G G51C C61U — lower, 0.593
